Here are results for four molecules from ChEMBL document CHEMBL3271958, “Azaparacyclophanes. A novel class of conformationally rigid analogs of phenylethylamine and phenylpropylamine” (J Med Chem, 1976).

The test system of data set [1] is Felis catus. The data set is described as follows: Anticholinergic activity in cat assessed as effect on acetylcholine-induced normal heart rate and blood pressure changes at 1 to 10 mg/kg, iv. Type of data set: ADME, organism-based. Details: dose 1-10 mg/kg, route intravenous. Particulars: in vivo. An outline of the steps:
(§1)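 Pentobarbital-anaesthetised cat monitored for blood pressure and heart rate. Hydrochloride salt given as cumulative iv doses of 1, 3 and 10 mg/kg, each tested against a standard acetylcholine challenge of 1 μg/kg, noting any change in the normal heart-rate and pressure responses.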

The test system of data set [2] is Mus musculus. The data set is described as follows: Induction of mydriasis in mouse assessed as papillary diameter at 30 mg/kg, ip by binocular microscopic analysis. The data set is classed as functional, organism-based. Further details: dose 30 mg/kg. The gist of the method:
(§2)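 Mouse pupil diameter was read through a binocular microscope fitted with an ocular micrometer (Pulewka method), after dosing within the mouse behaviour screen.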

Data set [3] has as its system Mus musculus. The data set can be described thus: Induction of mydriasis in mouse assessed as papillary diameter at 25 mg/kg, sc by binocular microscopic analysis. The data set is classed as functional, organism-based. Further details: dose 25 mg/kg. An outline of the steps:
as §2

Data set [4] concerns Felis catus. The data set can be described thus: Sympathomimetic activity in iv dosed cat assessed as increase of heart rate and blood pressure. The data set is classed as ADME, organism-based. Particulars: in vivo. An outline of the steps:
as §1

Another data set concerns Rattus norvegicus. The data set is described as follows: Central dopaminergic activity in rat assessed as dopaminergic stimulant activity at 30 mg/kg, ip. Particulars: in vivo. Type of data set: ADME, organism-based. Details: dose 30 mg/kg, route intraperitoneal. The gist of the method:
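Rats carrying 6-hydroxydopamine lesions of the nigrostriatal pathway (Ungerstedt), dosed 30 mg/kg ip. Rotation was scored: ipsilateral turning indicates release of endogenous dopamine, contralateral turning indicates direct dopamine-receptor stimulation.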

The subject of data set [5] is Mus musculus. The data set can be described thus: Sympathomimetic activity in mouse assessed as signs of exophthalmia and piloerection at 10 to 300 mg/kg, ip. Details: dose 10-300 mg/kg, route intraperitoneal. Particulars: in vivo. Type of data set: ADME, organism-based.
Data set [6] deals with Mus musculus. The data set is described as follows: Toxicity in mouse at 30 mg/kg, ip. Particulars: in vivo. Further details: dose 30 mg/kg, route intraperitoneal. Type of data set: organism-based.
In data set [7] the test system is Mus musculus. The data set can be described thus: Induction of mydriasis in mouse assessed as […] at 100 mg/kg, ip by binocular microscopic analysis. The data set is classed as functional, organism-based. Further details: dose 100 mg/kg. The gist of the method: as §2
Data set [8] relates to Mus musculus. The data set is described as follows: Toxicity in mouse at 100 mg/kg, ip. The data set is classed as organism-based. Details: dose 100 mg/kg, route intraperitoneal. Particulars: in vivo.
Data set [9] relates to Mus musculus. The data set can be described thus: Sympathomimetic activity in mouse assessed as signs of exophthalmia at 100 mg/kg, ip. Details: dose 100 mg/kg, route intraperitoneal. The data set is classed as ADME, organism-based. The following applies: in vivo. The gist of the method: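 Irwin-type mouse behavioural screen with intraperitoneal doses of 10, 30, 100 and 300 mg/kg, compound given as the hydrochloride salt. Animals were scored by observation for overt signs, including exophthalmia as an indicator of sympathomimetic activity and mydriasis. Pupil diameter was measured under a binocular microscope with an ocular micrometer.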

Activity calls are given as the source filed them. The rule behind the calls is not given here.

For `Cl.c1cc2ccc1CCCCCNCCC2`, the Activity entry with Felis catus [1], with Felis catus [4], with Rattus norvegicus and with Mus musculus [5] was “Non-toxic” in each case. Also, the result in the data set on Mus musculus [2] and in the data set on Mus musculus [3] was Active.
For `O=C(O)/C=C\C(=O)O.c1cc2ccc1CCCCCCNCC2`, the outcome with Mus musculus [2] was inactive. The Activity result in the data set with Rattus norvegicus is recorded as “Non-toxic”; in the data set with Mus musculus [6], “Toxic”.
Consider `CCCCCc1ccc(CCNC)cc1.O=C(O)/C=C\C(=O)O`, for which the outcome in the data set on Mus musculus [7] was inactive. In addition, the Activity entry is on record as “Non-toxic” with Rattus norvegicus and “Toxic” in the data set with Mus musculus [8].
As to `CCCCc1ccc(CCCNC)cc1.Cl`, the outcome in the data set with Mus musculus [7] was Active. The Activity entry in the data set on Rattus norvegicus is “Non-toxic”; with Mus musculus [9] it was “Toxic”.
